ChEMBL document CHEMBL1926577, “Novel 1,3,4-heterodiazole analogues: synthesis and in-vitro antitumor activity” (2012)
Calls of active or inactive are those of the source. The rule behind the calls is not given here.

Tests used:
Type in all cases: functional
CCRF-CEM = assay: Growth inhibition of human CCRF-CEM cells at 10 uM after 48 hrs by coulter counter method; settings: read-out: GI
Method in brief: (§1)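 NCI 60-cell-line panel, single dose. Compound dissolved first in DMSO, then diluted in phosphate-buffered saline so that every final dilution held under 1% DMSO. Duplicate wells received cells at 6 × 10⁴ cells/ml. Controls held PBS/DMSO at the same dilution. Plates were incubated 48 h at 37 °C under 5% CO₂. Cells were then diluted 10-fold in saline and counted on a Coulter counter, with counts corrected for the dilution. Results are given as percent growth inhibition.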

HL-60(TB) = assay: Growth inhibition of human HL-60(TB) cells at 10 uM after 48 hrs by coulter counter method; settings: HL-60, 48 h, read-out: GI
Method in brief: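 Single-dose screen on the NCI 60-line panel (leukemia subpanel). Compound is dissolved in DMSO and diluted in PBS, with final DMSO below 1%. Duplicate wells hold 6 × 10⁴ cells/ml at 37 °C, 5% CO₂, for 48 h. Cells are counted by Coulter counter after 10-fold saline dilution. Read-out is percent growth versus PBS/DMSO controls, expressed as % growth inhibition.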

K562 = assay: Growth inhibition of human K562 cells at 10 uM after 48 hrs by coulter counter method; settings: K562, 48 h, read-out: GI; method in brief: as §1
MOLT-4 = assay: Growth inhibition of human MOLT4 cells at 10 uM after 48 hrs by coulter counter method; settings: MOLT-4, 48 h, read-out: GI; method in brief: as §1
RPMI-8226 = assay: Growth inhibition of human RPMI8226 cells at 10 uM after 48 hrs by coulter counter method; settings: RPMI-8226, 48 h, read-out: GI; method in brief: as §1
SR = assay: Growth inhibition of human SR cells at 10 uM after 48 hrs by coulter counter method; settings: read-out: GI; method in brief: as §1
A549 = assay: Growth inhibition of human A549 cells at 10 uM after 48 hrs by coulter counter method; settings: A549, 48 h, read-out: GI; method in brief: as §1
EKVX = assay: Growth inhibition of human EKVX cells at 10 uM after 48 hrs by coulter counter method; settings: read-out: GI; method in brief: as §1
NCI-H226 = assay: Growth inhibition of human NCI-H226 cells at 10 uM after 48 hrs by coulter counter method; settings: NCI-H226, 48 h, read-out: GI; method in brief: as §1
NCI-H23 = assay: Growth inhibition of human NCI-H23 cells at 10 uM after 48 hrs by coulter counter method; settings: NCI-H23, 48 h, read-out: GI; method in brief: as §1
NCI-H322M = assay: Growth inhibition of human NCI-H322M cells at 10 uM after 48 hrs by coulter counter method; settings: read-out: GI; method in brief: as §1
NCI-H522 = assay: Growth inhibition of human NCI-H522 cells at 10 uM after 48 hrs by coulter counter method; settings: NCI-H522, 48 h, read-out: GI; method in brief: as §1
HCT-116 = assay: Growth inhibition of human HCT116 cells at 10 uM after 48 hrs by coulter counter method; settings: HCT-116, 48 h, read-out: GI; method in brief: as §1
HCT-15 = assay: Growth inhibition of human HCT15 cells at 10 uM after 48 hrs by coulter counter method; settings: HCT-15, 48 h, read-out: GI; method in brief: as §1
HT-29 = assay: Growth inhibition of human HT-29 cells at 10 uM after 48 hrs by coulter counter method; settings: HT-29, 48 h, read-out: GI; method in brief: as §1
KM12 = assay: Growth inhibition of human KM12 cells at 10 uM after 48 hrs by coulter counter method; settings: KM12, 48 h, read-out: GI; method in brief: as §1
SF-268 = assay: Growth inhibition of human SF268 cells at 10 uM after 48 hrs by coulter counter method; settings: SF-268, 48 h, read-out: GI; method in brief: as §1
SF-295 = assay: Growth inhibition of human SF295 cells at 10 uM after 48 hrs by coulter counter method; settings: SF-295, 48 h, read-out: GI; method in brief: as §1
SNB-19 = assay: Growth inhibition of human SNB19 cells at 10 uM after 48 hrs by coulter counter method; settings: SNB-19, 48 h, read-out: GI; method in brief: as §1
SNB-75 = assay: Growth inhibition of human SNB75 cells at 10 uM after 48 hrs by coulter counter method; settings: SNB-75, 48 h, read-out: GI; method in brief: as §1
U-251 = assay: Growth inhibition of human U251 cells at 10 uM after 48 hrs by coulter counter method; settings: U-251, 48 h, read-out: GI; method in brief: as §1
LOX IMVI = assay: Growth inhibition of human LOXIMVI cells at 10 uM after 48 hrs by coulter counter method; method in brief: as §1
Malme-3M = assay: Growth inhibition of human MALME-3M cells at 10 uM after 48 hrs by coulter counter method; settings: read-out: GI; method in brief: as §1
M14 = assay: Growth inhibition of human M14 cells at 10 uM after 48 hrs by coulter counter method; settings: M14, 48 h, read-out: GI; method in brief: as §1
MDA-MB-435 = assay: Growth inhibition of human MDA-MB-435 cells at 10 uM after 48 hrs by coulter counter method; settings: MDA-MB-435, 48 h, read-out: GI; method in brief: as §1
SK-MEL-2 = assay: Growth inhibition of human SK-MEL-2 cells at 10 uM after 48 hrs by coulter counter method; settings: SK-MEL-2, 48 h, read-out: GI; method in brief: as §1
SK-MEL-28 = assay: Growth inhibition of human SK-MEL-28 cells at 10 uM after 48 hrs by coulter counter method; settings: SK-MEL-28, 48 h, read-out: GI; method in brief: as §1
SK-MEL-5 = assay: Growth inhibition of human SK-MEL-5 cells at 10 uM after 48 hrs by coulter counter method; settings: SK-MEL-5, 48 h, read-out: GI; method in brief: as §1
UACC-257 = assay: Growth inhibition of human UACC257 cells at 10 uM after 48 hrs by coulter counter method; settings: UACC-257, 48 h, read-out: GI; method in brief: as §1
UACC-62 = assay: Growth inhibition of human UACC62 cells at 10 uM after 48 hrs by coulter counter method; settings: UACC-62, 48 h, read-out: GI; method in brief: as §1
IGROV-1 = assay: Growth inhibition of human IGROV1 cells at 10 uM after 48 hrs by coulter counter method; method in brief: as §1
OVCAR-8 = assay: Growth inhibition of human OVCAR8 cells at 10 uM after 48 hrs by coulter counter method; settings: OVCAR-8, 48 h, read-out: GI; method in brief: as §1
NCI/ADR-RES = assay: Growth inhibition of human NCI/ADR-RES cells at 10 uM after 48 hrs by coulter counter method; settings: read-out: GI; method in brief: as §1
786-0 = assay: Growth inhibition of human 786-0 cells at 10 uM after 48 hrs by coulter counter method; settings: 786-0, 48 h, read-out: GI; method in brief: as §1
A498 = assay: Growth inhibition of human A498 cells at 10 uM after 48 hrs by coulter counter method; settings: A498, 48 h, read-out: GI; method in brief: as §1
ACHN = assay: Growth inhibition of human ACHN cells at 10 uM after 48 hrs by coulter counter method; settings: read-out: GI; method in brief: as §1
CAKI-1 = assay: Growth inhibition of human Caki1 cells at 10 uM after 48 hrs by coulter counter method; method in brief: as §1
SN12C = assay: Growth inhibition of human SN12C cells at 10 uM after 48 hrs by coulter counter method; settings: read-out: GI; method in brief: as §1
TK-10 = assay: Growth inhibition of human TK10 cells at 10 uM after 48 hrs by coulter counter method; settings: TK-10, 48 h, read-out: GI; method in brief: as §1
UO-31 = assay: Growth inhibition of human UO31 cells at 10 uM after 48 hrs by coulter counter method; method in brief: as §1
PC-3 = assay: Growth inhibition of human PC3 cells at 10 uM after 48 hrs by coulter counter method; settings: PC-3, 48 h, read-out: GI; method in brief: as §1
MCF7 = assay: Growth inhibition of human MCF7 cells at 10 uM after 48 hrs by coulter counter method; settings: MCF7, 48 h, read-out: GI; method in brief: as §1
BT-549 = assay: Growth inhibition of human BT549 cells at 10 uM after 48 hrs by coulter counter method; settings: BT-549, 48 h, read-out: GI; method in brief: as §1
T47D = assay: Growth inhibition of human T47D cells at 10 uM after 48 hrs by coulter counter method; settings: read-out: GI; method in brief: as §1
MDA-MB-468 = assay: Growth inhibition of human MDA-MB-468 cells at 10 uM after 48 hrs by coulter counter method; settings: MDA-MB-468, 48 h, read-out: GI; method in brief: as §1

O=C1CN2N=C(c3ccc(Cl)cc3)SC2=N1
inhibition of growth at 10 µM (CCRF-CEM): 62.5%
inhibition of growth at 10 µM (HL-60(TB)): < 10%
inhibition of growth at 10 µM (K562): 18.8%
inhibition of growth at 10 µM (MOLT-4): 24%
inhibition of growth at 10 µM (RPMI-8226): 43.5%
inhibition of growth at 10 µM (SR): 32.5%
inhibition of growth at 10 µM (A549): < 10%
inhibition of growth at 10 µM (EKVX): < 10%
inhibition of growth at 10 µM (NCI-H226): 11.4%
inhibition of growth at 10 µM (NCI-H23): 14.9%
inhibition of growth at 10 µM (NCI-H322M): 31%
inhibition of growth at 10 µM (NCI-H522): 32.4%
inhibition of growth at 10 µM (HCT-116): 39.9%
inhibition of growth at 10 µM (HCT-15): 51.2%
inhibition of growth at 10 µM (HT-29): 31.1%
inhibition of growth at 10 µM (KM12): 38.3%
inhibition of growth at 10 µM (SF-268): 16.5%
inhibition of growth at 10 µM (SF-295): 38.6%
inhibition of growth at 10 µM (SNB-19): 18.2%
inhibition of growth at 10 µM (SNB-75): < 10%
inhibition of growth at 10 µM (U-251): 19.9%
growth inhibition (GI) (LOX IMVI): Active
inhibition of growth at 10 µM (Malme-3M): 22%
inhibition of growth at 10 µM (M14): 31.4%
inhibition of growth at 10 µM (MDA-MB-435): 11.7%
inhibition of growth at 10 µM (SK-MEL-2): < 10%
inhibition of growth at 10 µM (SK-MEL-28): < 10%
inhibition of growth at 10 µM (SK-MEL-5): 21.2%
inhibition of growth at 10 µM (UACC-257): < 10%
inhibition of growth at 10 µM (UACC-62): 20.7%
growth inhibition (GI) (IGROV-1): Active
inhibition of growth at 10 µM (OVCAR-8): 39.8%
inhibition of growth at 10 µM (NCI/ADR-RES): < 10%
inhibition of growth at 10 µM (786-0): < 10%
inhibition of growth at 10 µM (A498): < 10%
inhibition of growth at 10 µM (ACHN): 17.3%
growth inhibition (GI) (CAKI-1): Active
inhibition of growth at 10 µM (SN12C): 20.1%
inhibition of growth at 10 µM (TK-10): < 10%
growth inhibition (GI) (UO-31): Active
inhibition of growth at 10 µM (PC-3): 25.7%
inhibition of growth at 10 µM (MCF7): 25.7%
inhibition of growth at 10 µM (BT-549): 39.5%
inhibition of growth at 10 µM (T47D): 13%
inhibition of growth at 10 µM (MDA-MB-468): < 10%
